# Measurements from different studies.
# Cell line: HEK293
# Read-out: cell growth or viability
Structure (SMILES),assay,conditions,measurement,value
O=C(Nc1ccc(Cl)c(Cl)c1)c1cccc(C(F)(F)F)c1,resazurin,48 h,CC50,10.1 µM
O=C1C=C2NCCc3c[nH]c(c32)C1=O,MTT,72 h,CC50,50 µM
COc1ccc2c(c1)c(=O)c(C(=O)NN)cn2Cc1ccccc1,resazurin,48 h,CC50,> 20 µM
O=C(Nc1cccc(C(F)(F)F)c1)c1cccc(C(F)(F)F)c1,resazurin,48 h,CC50,15.6 µM
Cc1ccc(Cn2cc(C(=O)NN)c(=O)c3cc(Oc4ccccc4)ccc32)cc1,resazurin,48 h,CC50,> 20 µM
O=C(Nc1cccc([N+](=O)[O-])c1)c1ccc(C(F)(F)F)cc1,resazurin,48 h,CC50,> 20 µM
Cc1ccc(Cn2cc(C(=O)N/N=C/c3ccc([N+](=O)[O-])o3)c(=O)c3cc([N+](=O)[O-])ccc32)cc1,resazurin,48 h,CC50,> 20 µM
COC(CNC1=CC2=NCCc3c[nH]c(c32)C1=O)c1c[nH]c2ccccc12 (stereo not drawn),MTT,72 h,CC50,4 µM
O=C(N/N=C/c1ccc([N+](=O)[O-])o1)c1cn(Cc2ccccc2)c2ccc([N+](=O)[O-])cc2c1=O,resazurin,48 h,CC50,> 20 µM
Cn1cc2c3c1C(=O)C(NCCc1ccc(O)cc1)=CC3=[N+](C)CC2,MTT,72 h,CC50,0.23 µM
CCCc1cc(=O)oc2cc(OCc3cc(=O)c(O)co3)ccc12,CCK-8,"36 µM, 24 h",viability,94%
O=C1C(NCCc2c[nH]c3ccccc23)=CC2=NCCc3c[nH]c1c32,MTT,72 h,CC50,3.1 µM
O=C(Nc1ccc(C(F)(F)F)nn1)c1cccc(C(F)(F)F)c1,resazurin,48 h,CC50,> 20 µM
O=C(N/N=C/c1ccc([N+](=O)[O-])o1)c1cn(Cc2ccccc2)c2ccccc2c1=O,resazurin,48 h,CC50,> 20 µM
COC1=CC2=[N+](C)CCc3c[nH]c(c32)C1=O,MTT,72 h,CC50,12.5 µM
